Screens deposited in PubChem by several laboratories.
GRK2 aptamer HTS – inhibitors of human GRK2 displacing RNA aptamer | bead flow cytometry, FAM-aptamer displacement from GRK2 | P25098 | 330,000 compounds, 0.59% hits | inhibition of aptamer binding, % at 10 µM;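 active = inhibition of aptamer binding above 40%, roughly 3 SD of noise, on plates passing a quality check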;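 note: median bead fluorescence of bound FAM aptamer so fluorescent compounds give negative values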
Target sequence (P25098 whole entry, looked up): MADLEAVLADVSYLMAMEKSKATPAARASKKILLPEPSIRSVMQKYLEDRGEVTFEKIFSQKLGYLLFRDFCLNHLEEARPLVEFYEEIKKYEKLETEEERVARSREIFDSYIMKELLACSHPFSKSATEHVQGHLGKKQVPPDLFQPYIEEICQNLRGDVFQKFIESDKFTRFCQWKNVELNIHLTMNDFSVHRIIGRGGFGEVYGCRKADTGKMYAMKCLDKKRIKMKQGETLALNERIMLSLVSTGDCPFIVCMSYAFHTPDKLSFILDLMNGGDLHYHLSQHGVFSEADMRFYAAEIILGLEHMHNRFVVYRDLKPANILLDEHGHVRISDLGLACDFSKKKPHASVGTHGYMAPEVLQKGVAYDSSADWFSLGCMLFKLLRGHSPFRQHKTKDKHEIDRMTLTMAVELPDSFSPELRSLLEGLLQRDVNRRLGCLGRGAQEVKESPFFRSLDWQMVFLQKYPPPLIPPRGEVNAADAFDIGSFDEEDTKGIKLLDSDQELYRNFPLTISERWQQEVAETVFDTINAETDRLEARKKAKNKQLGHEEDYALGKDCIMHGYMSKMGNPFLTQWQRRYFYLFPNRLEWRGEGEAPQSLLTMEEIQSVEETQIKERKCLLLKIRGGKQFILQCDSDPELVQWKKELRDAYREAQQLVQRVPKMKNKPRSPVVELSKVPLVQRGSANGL
CAL PDZ FP-1 – inhibitors of human CAL PDZ peptide binding; purified CAL PDZ, TMR-peptide fluorescence polarization, 1 h; Q9HD26; 330,000 compounds, 0.02% hits; inhibition, % at 20 µM;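 active = highest replicate inhibition of at least 40%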;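 note: plate controls were DMSO neutral control wells for no effect and unlabeled competitor peptide control wells for full effect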
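Test system: purified CerCALP PDZ construct; Compound dosing: one concentration, 20 µM compound; Also added: TMR-labelled reporter peptide T*-PRC34 bound in PDZ groove; Read-out: inhibition from polarization loss; Controls: unlabelled peptide and DMSO controls; Signal: FP readout, S and P plane fluorescence; Incubation: 1 h at RT.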
ARNT-TACC3 inh – disrupts binding between human ARNT and TACC3 | Q9Y6A5 | AlphaScreen His-ARNT PAS-B/GST-TACC3 binding, luminescence; TACC3 fragment carries E629A point mutation | inhibition, % at 9.99 µM | 390,000 compounds, 0.66% hits;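 active = mean inhibition of replicates at least 50% and at least half of replicates each reaching 50%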;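 note: 0% = complete ARNT plus TACC3 wells and 100% = ARNT alone without TACC3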
Tn6 DDE FP – disrupts Tn6 cyclic peptide binding to fibrin D-Dimer-E complex; P02675; Fibrin DD(E) TRITC-Tn6 fluorescence polarization displacement; inhibition, % at 8.3 µM; 370,000 compounds, 0.21% hits; AID 720509;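 active = inhibition above a per-campaign cutoff: mean of compounds within control limits plus 3 SD, cut at about 15% in these data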;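 note: 0% = median of all compound wells on the plate and 100% = blocking peptide control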
CAL PDZ FP-2 – blocks peptide binding to the human CAL PDZ domain | AID 602252 | inhibition, % at 24.9 µM | Q9HD26 | 300,000 compounds, 0.92% hits | purified CAL PDZ, TMR-peptide fluorescence polarization, 1 h;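 active = mean inhibition of at least 30% with at least half of replicates also reaching 30%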;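 note: 0% = DMSO neutral control and 100% = excess unlabeled competitor peptide PRC23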
DDE Tn7 FP inh – disrupts Tn7 cyclic peptide binding to fibrin D-Dimer-E complex. P02675. FP displacement of FITC-Tn7 peptide from fibrin DD(E); 0% = median of compound wells per plate. inhibition, % at 8.3 µM. 370,000 compounds, 0.13% hits;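 active = inhibition above the mean of compounds falling within the control limits plus 3 SD of them, cut at about 14% in these data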;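 note: 0% = plate median of compound wells and 100% = 10 µM Aha-Tn7 peptide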
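Assay system: Fibrin-DD(E) protein isolated from polymerized human fibrin clots; read-out basis: percent inhibition; medium: Tris/NaCl/CaCl2 buffer, pH 7.8; signal: FP measurement; incubation: 10 min plus 3 h, room temperature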
Numbers without * were called inactive; nt = not tested or not shown. Rows were chosen to be rich in hits. Some 1.8% of all compounds tested hit in one or more screens of this group.

SMILES	GRK2 aptamer HTS	CAL PDZ FP-1	ARNT-TACC3 inh	Tn6 DDE FP	CAL PDZ FP-2	DDE Tn7 FP inh
Cc1ccc2c(c1)N(CC(=O)Nc1ccccc1F)C(=O)CO2	0	-1	-7	1	56*	6
COc1ccc(C(C)(C)C)cc1NC(=O)COC(=O)CN1C(=O)NC2(CCCCC2C)C1=O (stereo not given)	1	0	2	3	52*	8
CCCNC(=O)C[C@H]1C[C@@H]2c3cc(NC(=O)CN(C)C)ccc3O[C@@H]2[C@@H](CO)O1	nt	nt	-7	nt	nt	nt
COc1cc(-n2nc(C)c3c2OC(N)=C(C#N)C3c2ccccc2)c(Cl)c(Br)c1O (stereo not given)	0	0	33*	-4	-6	-2
CCOC(=O)[C@]12CCCC=C1N(CCCOC)C(=O)[C@@H]2CC(=O)N1CCCCC1	nt	nt	nt	-4	nt	1
C[C@@H]1CN([C@@H](C)CO)C(=O)c2ccccc2-c2ccccc2CO[C@@H]1CN(C)C(=O)[C@@H]1CCCN1C	nt	nt	-9	nt	nt	nt
COc1ccccc1-c1c(C)nn2c(N)c(-c3ccccc3)cnc12	0	nt	11	-2	69*	2
O=Nc1c(O)ccc2cc(S(=O)(=O)O)ccc12	nt	0	18*	nt	-6	nt
COCC(=O)N1C[C@@H]2[C@H](c3ccccc31)[C@H](CO)N2C(=O)c1ccncc1	nt	nt	0	nt	nt	nt
COc1ccc(OC)c2sc(N3CCCCC3)nc12	0	-1	2	9	-6	-1
O=C(COC(=O)c1ccc(Cl)c(S(=O)(=O)NCc2ccccc2)c1)NCC1CCCO1 (stereo not given)	3	0	-3	-6	44*	3
NC(=O)c1c(NC(=O)c2ccccc2F)sc2c1CCCC2	2	2	2	-1	77*	-3
O=C(CCN1C(=O)/C(=C\c2ccccc2Cl)SC1=S)Nc1cccnc1	3	-1	-8	-1	66*	2
O=C(C1CCOCC1)N1CC[C@@H]2[C@@H](CO)Nc3ccc(-c4ccc(F)cc4)cc3[C@@H]21	nt	nt	10	nt	nt	nt
Cc1ccc(C(=O)NN2C(=O)CSC2=S)cc1	0	-1	-10	-4	-4	1
CCOC(=O)c1ccc(NC(=S)Nc2cccc(C)n2)cc1	3	0	-7	3	nt	0
CC1(C)C(=S)N(Cc2ccccc2)c2ccccc21	0	0	-9	-2	44*	4
CCC(=O)c1cc2c(C)cc(=O)oc2c(C)c1OC(C)=O	83*	-1	-3	0	-1	-6
COc1ccc(C2=NN(S(=O)(=O)c3ccccc3)C(c3ccccc3)C2)cc1 (stereo not given)	0	-2	2	-7	1	0
O=C1CCn2c1c(O)c1ccccc1c2=O	nt	-1	52*	10	-6	-2
CCOC(=O)C1=NNC(C(=O)c2ccccc2)C1c1ccc(Cl)cc1 (stereo not given)	2	-1	-3	-3	nt	-5
CO[C@H]1CN(C)C(=O)c2cc(NC(=O)NC(C)C)ccc2OC[C@H](C)N(CC2CC2)C[C@@H]1C	nt	nt	0	nt	nt	nt
COC(=O)C1CCN(C(=O)C2CCC(=O)N(CCCc3ccccc3)C2)CC1 (stereo not given)	0	-1	0	3	69*	2
COc1cc(/C=N/Nc2ccc(Cl)c(C(=O)O)c2)ccc1OC(=O)c1ccccc1F	1	-1	10	1	42*	-1
Oc1ccc(C[C@H]2CN([C@@H](Cc3ccccc3)CN3CCCC3CN3C(=S)NC[C@@H]3Cc3ccccc3)C(=S)N2CC2CCCCC2)cc1 (stereo not given in full)	nt	nt	nt	-8	nt	-6
SMILES	GRK2 aptamer HTS	CAL PDZ FP-1	ARNT-TACC3 inh	Tn6 DDE FP	CAL PDZ FP-2	DDE Tn7 FP inh
O=C(Nc1ccccc1N1CCCC1)c1cc(Cl)ccc1Cl	0	-1	-4	5	3	0
COc1cc(OC)c(/C=N/N2CCN(c3ccccc3OC)CC2)c(OC)c1	40	-1	1	-4	-3	-4
COC(=O)c1sc(S(=O)(=O)N2CCCCC2)c(C(=O)OC)c1C	2	0	-3	-6	-1	2
COc1ccc(C2NN=C(c3ccc(C)cc3)S2)cc1 (stereo not given)	1	-3	0	2	41*	-2
Cc1ccccc1OCC(=O)Nc1ccccc1N1CCC(C)CC1	0	0	45*	-1	2	8
COC(=O)[C@]12C[C@H](CC(=O)NCCCCc3ccccc3)C(=O)N(CCc3ccc(OC)c(OC)c3)C1=C[C@H](C(C)C)O[C@@H]2C1CC1	nt	nt	nt	5	nt	-7
Cc1c(C(=O)N2CCN(c3ccc(F)cc3)CC2)sc2nc3n(c(=O)c12)CCC3	0	0	2	-1	86*	3
O=[N+]([O-])c1ccc(N2CCCC2)nc1	0	0	0	2	nt	1
Cc1nn(-c2ccccc2)c2nc(C(Cl)(Cl)Cl)[nH]c(=O)c12	0	-1	3	5	59*	-4
CC(C)NC(=O)NC(=O)COC(=O)c1ccccc1Oc1ccccc1	1	nt	-1	-9	76*	0
Cc1ccc(S(=O)(=O)N[C@@H]2CC[C@H](CCn3cc(C(C)C)nn3)O[C@@H]2CO)cc1	nt	nt	-3	nt	nt	nt
C[C@H]1[C@H](c2ccccc2)Oc2cccc(NCCc3ccccc3)c2S(=O)(=O)N1Cc1ccc(F)cc1	nt	nt	nt	-1	nt	-3
O=C(O)CCN1C(=O)/C(=C\c2ccc(-c3nc4ccccc4s3)o2)SC1=S	31	7	67*	nt	nt	nt
CCc1nc2ccccc2n1CC(O)COCC1CC=CCC1 (stereo not given)	3	0	-1	-1	43*	3
Cc1ccc(/C(N)=N/OC(=O)c2cccs2)cc1	4	-1	20	-7	-3	-8
Cc1[nH]c(=O)[nH]c(=O)c1/C=N/NC(=O)[C@@H](NC(=O)OC(C)(C)C)C(C)C	9	0	47*	4	-3	-4
COc1ccccc1NC(=O)Cn1cnc2c(cnn2-c2ccccc2)c1=O	1	-1	-7	1	57*	8
O=C(N/N=C\c1cccc([N+](=O)[O-])c1O)C1COc2ccccc2O1 (stereo not given)	0	0	63*	-4	-3	6
O=C1CCCC2=C1C(c1ccncc1)Nc1ccccc1N2 (stereo not given)	1	0	7	0	-2	2
COc1ccc(CC(=O)N(Cc2ccccc2)C(C)C)cc1	2	-1	4	3	0	4
CC1CCN(CCC(=O)N/N=C/c2ccc([N+](=O)[O-])cc2)CC1	0	1	3	-4	163*	-6
CC=Cc1ccc2n(c1=O)C[C@@H]1[C@@H](CO)[C@H](C(=O)N3CCc4ccccc4C3)[C@H]2N1CCC (mixture of isomers)	nt	nt	27	nt	nt	nt
O=C(CCN1CCCCC1)N[C@H]1CC[C@H](CC(=O)N2CCC(Cc3ccccc3)CC2)O[C@@H]1CO	nt	nt	-6	nt	nt	nt
